Measurements collected from several papers.
Lines come from different studies, so protocols differ.

CCOC(=O)c1cc(Cl)cc(NC(=O)c2sc(Cl)cc2S(=O)(=O)N(C)c2ccc(OCC)c(OC)c2)c1 — half-life (male C57BL/6 mouse, brain; intraperitoneal, 10 mg/kg): 128 min
CC(=O)O[C@@]12CO[C@@H]1C[C@H](O)[C@@]1(C)C(=O)[C@H](O)C3=C(C)[C@@H](OC(=O)[C@H](O)[C@@H](NC(=O)OC(C)(C)C)c4ccccc4)C[C@@](O)([C@@H](OC(=O)c4ccccc4)[C@H]21)C3(C)C — half-life (male Kunming mouse, lung; oral, 20 mg/kg): 36 min
CCN1CCN(Cc2ccc(NC(=O)c3ccc(C)c(NC(=O)c4cncc(-c5cccs5)c4)c3)cc2C(F)(F)F)CC1 — half-life (mouse, plasma; intraperitoneal, 15 mg/kg, single dose): 145 min
CC(C(=O)Nc1c(F)cccc1F)N1CCN(c2ccccc2)CC1 (stereo not shown) — half-life (female C57BL/6 mouse, brain; intraperitoneal, 10 mg/kg): ~27 min
CCOc1ccc(N(C)S(=O)(=O)c2cc(Cl)sc2C(=O)Nc2cc(Cl)cc(C(=O)O)c2)cc1OC — half-life (male C57BL/6 mouse, brain; intraperitoneal, 10 mg/kg): 33.5 min
O=C(ONc1nc2nonc2nc1Nc1ccccc1F)c1ccc(OC(F)(F)F)cc1 — half-life (male C57BL/6 mouse, plasma; oral, 10 mg/kg): 15 to 27 min
CN1CCN(C(=O)[C@H](CCCN[C@@H]2C[C@H]2c2ccc(F)cc2)NC(=O)c2ccc(-n3ccnn3)cc2)CC1 — half-life (CD-1 mouse, plasma; intravenous, 3 mg/kg): 340 min
C=CS(=O)(=O)c1ccc(Nc2nc(OCC3CCCCC3)c3nc[nH]c3n2)cc1 — half-life (male BALB/c mouse, plasma; intravenous, 20 mg/kg, single dose): 316 min
O=C1CCC(N2Cc3cc(NC(=O)c4cccc(F)c4)ccc3C2=O)C(=O)N1 (stereo not shown) — half-life (female CD-1 mouse, plasma; intravenous, 3 mg/kg): 72 min
O=[N+]([O-])c1ccc(-c2ccc(O)cc2)c2cccnc12 — half-life (male CD-1 mouse, plasma; intravenous, 1 mg/kg): 7.56 min
COc1cc(C(=O)OCCCN2CCCN(CCCOC(=O)c3cc(OC)c(OC)c(OC)c3)CC2)cc(OC)c1OC — half-life (male CD-1 mouse, plasma; subcutaneous): 49.8 min
Nc1ncn([C@H]2C[C@H](O)[C@@H](CO)O2)c(=O)n1 — half-life (female C57BL/6 mouse, plasma; oral, 0.4 mg/kg): 54.6 min
CC1=NN(/C(=N/c2nnc(C)s2)Nc2ccc(C)c(C)c2)C(c2cc(F)c(F)c(F)c2)S1 (stereo not shown) — half-life (male CD-1 mouse, plasma; oral, 30 mg/kg): 131 min
